According to ChEMBL document CHEMBL3860038, “Discovery of (R,E)-N-(7-Chloro-1-(1-[4-(dimethylamino)but-2-enoyl]azepan-3-yl)-1H-benzo[d]imidazol-2-yl)-2-methylisonicotinamide (EGF816), a Novel, Potent, and WT Sparing Covalent Inhibitor of Oncogenic (L858R, ex19del) and Resistant (T790M) EGFR Mutants for the Treatment of EGFR Mutant …” (J Med Chem, 2016):
≈ marks a conversion by molar mass, not a printed value. Values belong to the compound of their own block, whether it stands above or below them.

What was measured:
[1] = Glutathione reactivity assessed as GSH adduct formation incubated for 1 hr using 10 mM glutathione
Summary of the method: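 Compound incubated 1 h with 10 mM glutathione; GSH adduct formation measured.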

[2] = molecular target: T1, Epidermal growth factor receptor (Homo sapiens, UniProt P00533, L858R/T790M); assay: Inhibition of N-terminal 6x-HIS-tagged human recombinant EGFR (696 to 1022 residues) L858R/T790M mutant expressed in Sf9 cells pre-incubated for 0 mins followed by 1 mM ATP addition by HTRF assay
T1 sequence (P00533 25-1210 T790M/L858R limits assumed): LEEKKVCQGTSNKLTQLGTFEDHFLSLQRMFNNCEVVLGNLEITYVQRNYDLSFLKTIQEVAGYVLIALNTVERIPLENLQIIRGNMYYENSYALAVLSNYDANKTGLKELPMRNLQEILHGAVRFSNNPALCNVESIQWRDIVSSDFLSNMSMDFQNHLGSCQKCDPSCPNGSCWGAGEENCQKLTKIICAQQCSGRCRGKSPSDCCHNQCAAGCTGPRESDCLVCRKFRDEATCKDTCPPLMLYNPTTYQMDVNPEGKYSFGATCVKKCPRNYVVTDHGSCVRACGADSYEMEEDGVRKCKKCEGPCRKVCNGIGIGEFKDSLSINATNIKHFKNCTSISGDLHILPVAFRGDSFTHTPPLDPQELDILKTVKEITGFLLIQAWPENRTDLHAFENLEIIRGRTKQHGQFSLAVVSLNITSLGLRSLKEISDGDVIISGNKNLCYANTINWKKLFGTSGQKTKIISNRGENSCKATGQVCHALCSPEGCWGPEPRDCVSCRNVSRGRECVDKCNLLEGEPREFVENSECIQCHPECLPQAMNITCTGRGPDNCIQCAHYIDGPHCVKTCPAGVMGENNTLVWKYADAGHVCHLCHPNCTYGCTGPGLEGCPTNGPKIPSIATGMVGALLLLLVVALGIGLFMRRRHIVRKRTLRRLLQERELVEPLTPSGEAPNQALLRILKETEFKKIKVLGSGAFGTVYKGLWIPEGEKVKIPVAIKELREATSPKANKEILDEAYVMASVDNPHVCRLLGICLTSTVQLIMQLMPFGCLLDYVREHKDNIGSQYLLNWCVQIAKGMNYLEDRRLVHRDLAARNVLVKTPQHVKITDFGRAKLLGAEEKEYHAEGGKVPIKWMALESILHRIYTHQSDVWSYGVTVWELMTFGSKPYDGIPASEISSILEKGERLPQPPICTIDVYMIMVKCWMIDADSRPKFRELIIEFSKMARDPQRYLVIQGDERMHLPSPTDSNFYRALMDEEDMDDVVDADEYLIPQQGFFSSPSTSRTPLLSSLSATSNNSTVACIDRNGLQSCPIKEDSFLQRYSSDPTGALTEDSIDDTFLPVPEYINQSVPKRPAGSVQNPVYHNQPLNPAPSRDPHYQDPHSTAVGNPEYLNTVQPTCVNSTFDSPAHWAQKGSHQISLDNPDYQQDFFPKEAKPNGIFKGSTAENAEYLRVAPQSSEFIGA
Summary of the method: (§1)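 HTRF kinase assay on the EGFR L858R-T790M kinase domain at 1 mM ATP. Compound with either no preincubation or a 90 min enzyme/compound preincubation.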

[3] = Inhibition of EGFR E746 to A750 deletion mutant phosphorylation in human patient derived HCC827 cells incubated for 3 hrs by ELISA method; format: cell-based; conditions: HCC827, 3 h
Summary of the method: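 HCC827 cells plated at 7500/well in 5% FBS/RPMI and left overnight at 37 °C. Then 3 h with a 12-point compound dilution series, no EGF stimulation. Lysed in Triton/protease/phosphatase-inhibitor buffer. Phospho-EGFR (Y1173) read by sandwich ELISA: anti-EGFR capture, anti-phospho-EGFR, anti-rabbit-HRP, chemiluminescence. IC50 from at least duplicates.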

[4] = molecular target: T1, Epidermal growth factor receptor; assay: Inhibition of N-terminal 6x-HIS-tagged human recombinant EGFR (696 to 1022 residues) L858R/T790M mutant expressed in Sf9 cells pre-incubated for 90 mins followed by 1 mM ATP addition by HTRF assay; summary of the method: as §1
[5] = molecular target: T1, Epidermal growth factor receptor; assay: Inhibition of EGFR L858R/T790M mutant phosphorylation in human patient derived H1975 cells incubated for 3 hrs by ELISA method; format: cell-based
[6] = molecular target: T2, Epidermal growth factor receptor (Homo sapiens, UniProt P00533); assay: Inhibition of N-terminal 6x-HIS-tagged wild type human recombinant EGFR (696 to 1022 residues) expressed in Sf9 cells pre-incubated for 90 mins followed by 10 uM ATP addition by HTRF assay
T2 sequence (P00533 whole entry, the tested form may be a part): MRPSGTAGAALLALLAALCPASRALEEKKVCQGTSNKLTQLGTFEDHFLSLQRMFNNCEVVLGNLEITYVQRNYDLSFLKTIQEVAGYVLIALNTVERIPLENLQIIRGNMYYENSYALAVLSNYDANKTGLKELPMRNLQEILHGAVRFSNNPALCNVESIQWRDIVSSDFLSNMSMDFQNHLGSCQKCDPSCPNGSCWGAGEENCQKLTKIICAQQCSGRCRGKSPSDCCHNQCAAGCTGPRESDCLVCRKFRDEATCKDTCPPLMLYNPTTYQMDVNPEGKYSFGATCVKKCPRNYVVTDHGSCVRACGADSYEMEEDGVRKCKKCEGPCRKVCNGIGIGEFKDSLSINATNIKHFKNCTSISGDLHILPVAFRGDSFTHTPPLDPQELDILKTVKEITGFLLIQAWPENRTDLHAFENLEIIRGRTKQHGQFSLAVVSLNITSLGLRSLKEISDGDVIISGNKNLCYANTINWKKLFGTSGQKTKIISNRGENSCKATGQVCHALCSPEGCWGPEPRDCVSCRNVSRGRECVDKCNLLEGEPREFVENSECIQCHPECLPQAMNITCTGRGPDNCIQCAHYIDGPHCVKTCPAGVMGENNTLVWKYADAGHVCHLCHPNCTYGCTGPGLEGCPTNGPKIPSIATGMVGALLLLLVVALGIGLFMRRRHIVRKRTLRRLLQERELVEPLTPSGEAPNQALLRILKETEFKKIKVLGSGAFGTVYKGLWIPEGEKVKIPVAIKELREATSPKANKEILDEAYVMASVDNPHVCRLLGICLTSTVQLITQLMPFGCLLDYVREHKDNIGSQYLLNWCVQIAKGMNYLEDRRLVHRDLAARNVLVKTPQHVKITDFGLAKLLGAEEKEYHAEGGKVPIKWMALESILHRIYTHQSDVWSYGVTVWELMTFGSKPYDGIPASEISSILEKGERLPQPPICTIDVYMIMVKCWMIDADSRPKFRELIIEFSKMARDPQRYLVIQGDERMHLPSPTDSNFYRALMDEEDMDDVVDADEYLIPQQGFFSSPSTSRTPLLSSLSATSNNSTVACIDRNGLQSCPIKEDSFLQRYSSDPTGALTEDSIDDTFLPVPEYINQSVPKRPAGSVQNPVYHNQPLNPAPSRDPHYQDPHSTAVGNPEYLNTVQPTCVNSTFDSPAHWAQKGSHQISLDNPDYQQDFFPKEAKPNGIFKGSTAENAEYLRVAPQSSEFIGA

[7] = molecular target: T3, Epidermal growth factor receptor (Homo sapiens, UniProt P00533, L858R); assay: Inhibition of N-terminal 6x-HIS-tagged human recombinant EGFR (696 to 1022 residues) L858R mutant expressed in Sf9 cells pre-incubated for 90 mins followed by 10 uM ATP addition by HTRF assay
T3 sequence (P00533 25-1210 L858R limits assumed): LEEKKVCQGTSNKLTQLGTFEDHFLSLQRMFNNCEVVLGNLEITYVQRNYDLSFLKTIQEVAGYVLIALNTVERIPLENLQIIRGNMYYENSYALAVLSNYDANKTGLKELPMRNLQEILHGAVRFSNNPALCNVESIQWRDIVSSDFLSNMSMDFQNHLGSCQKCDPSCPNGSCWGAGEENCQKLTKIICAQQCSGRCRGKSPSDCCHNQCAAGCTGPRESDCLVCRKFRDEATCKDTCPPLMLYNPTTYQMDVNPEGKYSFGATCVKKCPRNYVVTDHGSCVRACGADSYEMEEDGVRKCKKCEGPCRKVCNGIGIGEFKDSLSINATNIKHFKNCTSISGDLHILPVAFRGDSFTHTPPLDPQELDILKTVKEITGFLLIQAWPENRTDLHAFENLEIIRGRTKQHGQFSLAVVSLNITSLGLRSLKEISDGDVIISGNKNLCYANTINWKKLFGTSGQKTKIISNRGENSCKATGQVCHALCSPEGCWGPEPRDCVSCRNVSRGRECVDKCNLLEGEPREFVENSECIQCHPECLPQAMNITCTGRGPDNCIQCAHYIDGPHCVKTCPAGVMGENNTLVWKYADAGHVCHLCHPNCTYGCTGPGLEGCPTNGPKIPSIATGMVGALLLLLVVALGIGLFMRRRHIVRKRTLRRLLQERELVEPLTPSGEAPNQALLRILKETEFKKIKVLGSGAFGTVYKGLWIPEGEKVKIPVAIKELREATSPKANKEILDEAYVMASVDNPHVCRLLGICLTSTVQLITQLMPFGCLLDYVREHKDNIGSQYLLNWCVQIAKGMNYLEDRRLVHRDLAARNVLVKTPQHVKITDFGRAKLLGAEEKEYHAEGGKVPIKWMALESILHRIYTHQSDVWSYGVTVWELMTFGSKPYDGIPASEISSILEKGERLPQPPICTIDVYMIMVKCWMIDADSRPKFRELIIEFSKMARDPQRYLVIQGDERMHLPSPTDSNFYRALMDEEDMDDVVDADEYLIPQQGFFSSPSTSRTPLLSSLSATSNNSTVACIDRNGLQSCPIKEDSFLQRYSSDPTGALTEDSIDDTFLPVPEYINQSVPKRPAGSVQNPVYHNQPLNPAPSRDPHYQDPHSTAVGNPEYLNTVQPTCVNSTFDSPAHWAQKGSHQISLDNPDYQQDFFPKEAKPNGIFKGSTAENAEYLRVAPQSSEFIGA

[8] = molecular target: T1, Epidermal growth factor receptor; assay: Inhibition of N-terminal 6x-HIS-tagged human recombinant EGFR (696 to 1022 residues) L858R/T790M mutant expressed in Sf9 cells pre-incubated for 90 mins followed by 10 uM ATP addition by HTRF assay
[9] = molecular target: T2, Epidermal growth factor receptor; assay: Inhibition of wild type human EGFR phosphorylation expressed in mouse NIH/3T3 cells incubated for 3 hrs by ELISA method; format: cell-based
Summary of the method: (§2)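 Engineered NIH-3T3 cells expressing L858R-T790M, L858R or WT EGFR. 3 h compound treatment, then cellular phospho-EGFR target modulation read-out. IC50 averaged from at least duplicates.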

[10] = molecular target: T1, Epidermal growth factor receptor; assay: Inhibition of EGFR L858R/T790M mutant (unknown origin) phosphorylation expressed in mouse NIH/3T3 cells incubated for 3 hrs by ELISA method; format: cell-based; summary of the method: as §2
[11] = molecular target: T3, Epidermal growth factor receptor; assay: Inhibition of EGFR L858R mutant (unknown origin) phosphorylation expressed in mouse NIH/3T3 cells incubated for 3 hrs by ELISA method; format: cell-based; summary of the method: as §2
[12] = Aqueous solubility of the compound at pH 6.8; format: physicochemical
[13] = Intrinsic clearance in mouse liver microsomes; format: ADME; conditions: read-out: CLH
[14] = molecular target: T2, Epidermal growth factor receptor; assay: Inhibition of wild type EGFR phosphorylation in human HaCaT cells incubated for 3 hrs by ELISA method; format: cell-based
Cytochrome P450 2C9 = Cytochrome P450 2C9 (Homo sapiens, UniProt P11712); assay: Inhibition of CYP2C9 (unknown origin); format: ADME
Sequence of Cytochrome P450 2C9 (P11712 whole entry): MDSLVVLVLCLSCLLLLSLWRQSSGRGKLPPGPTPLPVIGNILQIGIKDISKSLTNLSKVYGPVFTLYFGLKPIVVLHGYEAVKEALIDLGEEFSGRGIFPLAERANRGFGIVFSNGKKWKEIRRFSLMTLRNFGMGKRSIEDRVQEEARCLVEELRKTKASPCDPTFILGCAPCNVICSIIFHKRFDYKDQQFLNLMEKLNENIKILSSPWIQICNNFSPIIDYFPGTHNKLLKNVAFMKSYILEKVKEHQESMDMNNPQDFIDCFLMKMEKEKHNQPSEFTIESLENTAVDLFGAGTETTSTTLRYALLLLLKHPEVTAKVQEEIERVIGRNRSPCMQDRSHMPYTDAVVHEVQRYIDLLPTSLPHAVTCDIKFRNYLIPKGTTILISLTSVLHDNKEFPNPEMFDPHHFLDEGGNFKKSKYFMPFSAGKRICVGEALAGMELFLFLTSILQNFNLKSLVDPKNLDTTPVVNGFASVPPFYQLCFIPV

Cytochrome P450 2D6 = Cytochrome P450 2D6 (Homo sapiens, UniProt P10635); assay: Inhibition of CYP2D6 (unknown origin); format: ADME
Sequence of Cytochrome P450 2D6 (P10635 whole entry): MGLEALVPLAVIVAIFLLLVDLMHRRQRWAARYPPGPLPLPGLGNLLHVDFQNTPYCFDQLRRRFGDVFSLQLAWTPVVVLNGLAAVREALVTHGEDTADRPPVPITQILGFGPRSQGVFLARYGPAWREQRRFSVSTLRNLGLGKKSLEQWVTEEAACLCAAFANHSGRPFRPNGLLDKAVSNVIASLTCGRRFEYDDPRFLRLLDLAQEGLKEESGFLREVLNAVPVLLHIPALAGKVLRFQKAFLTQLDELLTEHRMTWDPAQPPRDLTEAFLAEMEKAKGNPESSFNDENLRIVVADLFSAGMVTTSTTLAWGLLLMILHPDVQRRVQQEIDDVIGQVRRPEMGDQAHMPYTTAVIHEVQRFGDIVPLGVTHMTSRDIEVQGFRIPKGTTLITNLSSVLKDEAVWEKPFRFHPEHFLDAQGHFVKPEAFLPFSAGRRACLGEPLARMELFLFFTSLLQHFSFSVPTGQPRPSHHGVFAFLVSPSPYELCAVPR

Cytochrome P450 3A4 = Cytochrome P450 3A4 (Homo sapiens, UniProt P08684); assay: Inhibition of CYP3A4 (unknown origin); format: ADME
Sequence of Cytochrome P450 3A4 (P08684 whole entry): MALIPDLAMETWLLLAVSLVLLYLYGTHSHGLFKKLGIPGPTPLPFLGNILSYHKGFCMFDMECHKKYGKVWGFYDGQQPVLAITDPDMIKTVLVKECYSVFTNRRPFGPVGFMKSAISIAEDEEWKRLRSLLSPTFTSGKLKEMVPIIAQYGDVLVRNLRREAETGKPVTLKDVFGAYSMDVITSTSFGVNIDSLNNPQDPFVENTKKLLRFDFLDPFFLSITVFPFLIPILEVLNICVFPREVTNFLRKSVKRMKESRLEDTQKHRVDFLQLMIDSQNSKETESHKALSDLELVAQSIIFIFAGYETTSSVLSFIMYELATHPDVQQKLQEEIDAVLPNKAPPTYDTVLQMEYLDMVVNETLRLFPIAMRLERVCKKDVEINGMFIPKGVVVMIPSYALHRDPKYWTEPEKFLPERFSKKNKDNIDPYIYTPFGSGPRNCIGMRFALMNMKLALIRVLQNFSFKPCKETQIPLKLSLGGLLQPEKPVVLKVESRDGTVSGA

[15] = Oral bioavailability in balb/c mouse at 20 mg/kg by liquid chromatography-tandem mass spectrometry; format: ADME, organism-based; conditions: in vivo
Summary of the method: (§3)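 Rodent PK in male balb/c mice and male Wistar rats; plasma drug levels by LC-MS/MS. Mouse oral dosing at 20 mg/kg, with compounds given as a 0.5% methylcellulose/0.5% Tween 80 suspension or as solutions (PEG300/D5W, or ethanol/PEG300 with Solutol or D5W), depending on compound.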

[16] = AUC in balb/c mouse at 20 mg/kg, po by liquid chromatography-tandem mass spectrometry; format: ADME, organism-based; conditions: in vivo; summary of the method: as §3
[17] = Clearance in balb/c mouse at 5 mg/kg, iv by liquid chromatography-tandem mass spectrometry; format: ADME, organism-based; conditions: in vivo; summary of the method: as §3
[18] = Intrinsic clearance in human liver microsomes; format: ADME; conditions: read-out: CLH
[19] = molecular target: T3, Epidermal growth factor receptor; assay: Inhibition of EGFR L858R mutant phosphorylation in human patient derived H3255 cells incubated for 3 hrs by ELISA method; format: cell-based

SMILES: Cc1cc(C(=O)Nc2nc3cccc(Cl)c3n2[C@@H]2CCCCN(C(=O)/C=C/CN(C)C)C2)ccn1
Drug metabolism [1]: < 5%

SMILES: C=CC(=O)NCCCn1c(NC(=O)c2cccc(C(F)(F)F)c2)nc2cc(C)ccc21
IC50 [2]: > 50 µM
IC50 [3]: 1650 nM
IC50 [4]: 50 nM
IC50 [5]: 525 nM

SMILES: Cc1cccc2c1nc(NC(=O)c1cccc(C(F)(F)F)c1)n2[C@H]1CC[C@H](O)CC1
IC50 [6]: > 50 µM
IC50 [7]: 11.8 µM
IC50 [8]: 1370 nM

SMILES: C=CC(=O)N(C)c1cccc(-n2c(NC(=O)c3cccc(C(F)(F)F)c3)nc3cc(C)ccc32)c1
IC50 [2]: 22.3 µM
IC50 [14]: > 10 µM
IC50 [3]: 268 nM
IC50 [4]: 10 nM
IC50 [5]: 181 nM

SMILES: C=CC(=O)Nc1ccccc1-n1c(NC(=O)c2cccc(C(F)(F)F)c2)nc2cc(C)ccc21
IC50 [2]: > 50 µM
IC50 [4]: > 32800 nM

SMILES: C=CC(=O)Nc1cccc(Nc2nc(Nc3ccc(N4CCN(C(C)=O)CC4)cc3OC)ncc2C(F)(F)F)c1 [ROCILETINIB]
IC50 [3]: 9.5 nM

Continued, in another order:

IC50 [9]: > 10 µM
IC50 [2]: > 50 µM
IC50 [10]: 41.4 nM
IC50 [11]: 543 nM
IC50 [4]: 4 nM
SMILES: C=CC(=O)N[C@H]1CCC[C@@H](n2c(NC(=O)c3cccc(C(F)(F)F)c3)nc3cc(C)ccc32)C1 (racemic)

IC50 [2]: > 50 µM
IC50 [4]: > 50000 nM
SMILES: C=CC(=O)N[C@H]1CC[C@H](n2c(NC(=O)c3cccc(C(F)(F)F)c3)nc3cc(C)ccc32)CC1

IC50 [9]: > 10 µM
IC50 [2]: > 50 µM
IC50 [10]: 409 nM
IC50 [11]: > 3720 nM
IC50 [4]: 60 nM
SMILES: C=CC(=O)N[C@@H]1CCC[C@@H](n2c(NC(=O)c3cccc(C(F)(F)F)c3)nc3cc(C)ccc32)C1 (racemic)

solubility [12]: 10.5 µM (≈ 5.54 µg/mL)
microsomal CLint [13]: 233 µL/min/mg
IC50 [14]: 0.351 µM
IC50 (Cytochrome P450 2C9): 17.6 µM
IC50 (Cytochrome P450 2D6): 16.7 µM
IC50 (Cytochrome P450 3A4): 22.2 µM
IC50 [3]: 12.4 nM
bioavailability [15]: 40%
AUC [16]: 4.39 µM·h
clearance [17]: 57.2 mL/min/kg
microsomal CLint [18]: 49 µL/min/mg
IC50 [5]: 2.18 nM
IC50 [19]: 45.9 nM
SMILES: Cc1cccc2nc(NC(=O)c3cccc(C(F)(F)F)c3)n([C@@H]3CCCCN(C(=O)/C=C/CN(C)C)C3)c12
Drug metabolism [1]: < 5%

IC50 [2]: > 37.7 µM
IC50 [4]: 16500 nM
SMILES: C=CC(=O)N1CCC(n2c(NC(=O)c3cccc(C(F)(F)F)c3)nc3cc(C)ccc32)CC1

IC50 [2]: 0.83 µM
IC50 [14]: 4.33 µM
IC50 [3]: 15.9 nM
IC50 [4]: < 2 nM
IC50 [5]: 6.1 nM
IC50 [19]: 74.9 nM
SMILES: C=CC(=O)N1CCCCC(n2c(NC(=O)c3cccc(C(F)(F)F)c3)nc3cc(C)ccc32)C1 (centres undefined)

IC50 [2]: > 50 µM
IC50 [4]: > 50000 nM
SMILES: C=CC(=O)N1CCC(n2c(NC(=O)c3cccc(C(F)(F)F)c3)nc3cc(C)ccc32)C1 (centres undefined)

IC50 [2]: > 50 µM
IC50 [4]: 6810 nM
SMILES: C=CC(=O)NC1CCC(n2c(NC(=O)c3cccc(C(F)(F)F)c3)nc3cc(C)ccc32)C1 (centres undefined)
